Measurements from ChEMBL document CHEMBL4138097, “Investigation of pyrazolo-sulfonamides as putative small molecule oxytocin receptor agonists” (Eur J Med Chem, 2017).
pIC50, pKi: −log10 of the molar value. Calls of active or inactive are those of the source. The calls are words filed in the database; no cut-off is given here.

Columns and labels:
[1] = molecular target: T1, Oxytocin receptor (Homo sapiens) (UniProt P30559); experiment: Antagonist activity at human OTR expressed in HEK293 cell membranes assessed as inhibition of OT-induced IP1 accumulation by measuring IP1 level at 100 nM measured after 1 hr by flourescence assay relative to control; type: functional, cell-based; design: scale not given: the % may be the effect or the level left
T1 sequence (whole entry): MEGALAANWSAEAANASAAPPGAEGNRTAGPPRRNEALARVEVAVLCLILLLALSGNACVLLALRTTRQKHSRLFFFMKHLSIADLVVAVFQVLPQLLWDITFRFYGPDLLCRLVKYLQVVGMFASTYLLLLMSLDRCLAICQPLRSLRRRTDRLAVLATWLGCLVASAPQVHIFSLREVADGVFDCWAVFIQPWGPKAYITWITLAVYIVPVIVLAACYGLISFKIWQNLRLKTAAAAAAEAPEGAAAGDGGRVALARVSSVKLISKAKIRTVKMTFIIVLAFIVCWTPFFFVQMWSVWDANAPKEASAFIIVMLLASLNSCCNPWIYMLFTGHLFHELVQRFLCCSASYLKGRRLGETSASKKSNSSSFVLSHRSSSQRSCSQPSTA

[2] = molecular target: T1, Oxytocin receptor (Homo sapiens); experiment: Antagonist activity at human OTR expressed in HEK293 cell membranes assessed as inhibition of OT-induced IP1 accumulation by measuring IP1 level at 10 uM measured after 1 hr by fluorescence assay relative to control; type: functional, cell-based; design: scale not given: the % may be the effect or the level left
Oxytocin receptor [3] = molecular target: T2, Oxytocin receptor (Homo sapiens, UniProt P30559); experiment: Antagonist activity at human OTR expressed in HEK293 cell membranes assessed as inhibition of OT-induced IP1 accumulation measured after 1 hr by fluorescence assay; type: functional, cell-based; conditions: read-out: pIC50 (converted)
T2 sequence (P30559 whole entry): T1 sequence (whole entry)

Vasopressin V1a receptor [4] = molecular target: T3, Vasopressin V1a receptor (Homo sapiens, UniProt P37288); experiment: Antagonist activity at human vasopressin 1a receptor expressed in HEK293 cell membranes assessed as inhibition of AVP-induced IP1 accumulation by measuring IP1 level at 100 nM measured after 1 hr by fluorescence assay relative to control; type: functional, cell-based; design: scale not given: the % may be the effect or the level left
Target sequence in this assay (P37288 whole entry, looked up): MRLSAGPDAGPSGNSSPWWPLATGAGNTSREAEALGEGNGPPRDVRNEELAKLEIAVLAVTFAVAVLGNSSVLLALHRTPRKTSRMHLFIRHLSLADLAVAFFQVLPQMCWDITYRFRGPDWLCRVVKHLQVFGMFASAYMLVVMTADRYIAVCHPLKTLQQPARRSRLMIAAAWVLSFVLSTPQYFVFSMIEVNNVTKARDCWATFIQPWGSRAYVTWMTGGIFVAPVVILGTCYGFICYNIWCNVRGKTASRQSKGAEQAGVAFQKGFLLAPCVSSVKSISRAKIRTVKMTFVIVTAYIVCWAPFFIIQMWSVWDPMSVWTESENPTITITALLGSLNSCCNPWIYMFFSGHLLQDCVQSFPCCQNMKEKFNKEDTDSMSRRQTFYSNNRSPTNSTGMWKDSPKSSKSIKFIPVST

Vasopressin V1a receptor [5] = molecular target: T3, Vasopressin V1a receptor; experiment: Antagonist activity at human vasopressin 1a receptor expressed in HEK293 cell membranes assessed as inhibition of AVP-induced IP1 accumulation by measuring IP1 level at 10 uM measured after 1 hr by fluorescence assay relative to control; type: functional, cell-based; design: scale not given: the % may be the effect or the level left
Target sequence in this assay (P37288 whole entry, looked up): as above

Vasopressin V1a receptor [6] = molecular target: T3, Vasopressin V1a receptor; experiment: Antagonist activity at human vasopressin 1a receptor expressed in HEK293 cell membranes assessed as inhibition of AVP-induced IP1 accumulation measured after 1 hr by fluorescence assay; type: functional, cell-based
Target sequence in this assay (P37288 whole entry): as the sequence (P37288 whole entry, looked up) above

[7] = molecular target: T1, Oxytocin receptor (Homo sapiens); experiment: Antagonist activity at human OTR expressed in CHO cell membranes assessed as inhibition of OT-induced IP1 accumulation by measuring IP1 level at 100 nM measured after 1 hr by fluorescence assay relative to control; type: functional, cell-based; design: scale not given: the % may be the effect or the level left
[8] = molecular target: T1, Oxytocin receptor (Homo sapiens); experiment: Antagonist activity at human OTR expressed in CHO cell membranes assessed as inhibition of OT-induced IP1 accumulation by measuring IP1 level at 10 uM measured after 1 hr by fluorescence assay relative to control; type: functional, cell-based; design: scale not given: the % may be the effect or the level left
Oxytocin receptor [9] = molecular target: T2, Oxytocin receptor; experiment: Antagonist activity at human OTR expressed in CHO cell membranes assessed as inhibition of OT-induced IP1 accumulation measured after 1 hr by fluorescence assay; type: functional, cell-based
Vasopressin V1a receptor [10] = molecular target: T3, Vasopressin V1a receptor; experiment: Antagonist activity at human vasopressin 1a receptor expressed in CHO cell membranes assessed as inhibition of AVP-induced IP1 accumulation by measuring IP1 level at 100 nM measured after 1 hr by fluorescence assay relative to control; type: functional, cell-based; design: scale not given: the % may be the effect or the level left
Target sequence in this assay (P37288 whole entry, looked up): as above

Vasopressin V1a receptor [11] = molecular target: T3, Vasopressin V1a receptor; experiment: Antagonist activity at human vasopressin 1a receptor expressed in CHO cell membranes assessed as inhibition of AVP-induced IP1 accumulation by measuring IP1 level at 10 uM measured after 1 hr by fluorescence assay relative to control; type: functional, cell-based; design: scale not given: the % may be the effect or the level left
Target sequence in this assay (P37288 whole entry, looked up): as above

Vasopressin V1a receptor [12] = molecular target: T3, Vasopressin V1a receptor; experiment: Antagonist activity at human vasopressin 1a receptor expressed in CHO cell membranes assessed as inhibition of AVP-induced IP1 accumulation by measuring IP1 level measured after 1 hr by fluorescence assay; type: functional, cell-based
Target sequence in this assay (P37288 whole entry): as the sequence (P37288 whole entry, looked up) above

[13] = molecular target: T1, Oxytocin receptor (Homo sapiens); experiment: Antagonist activity at human OTR expressed in HEK293 cell membranes assessed as inhibition of OT-induced increase in Ca2+ flux by measuring intracellular calcium level at 10 uM preincubated for 5 mins followed by OT addition measured after 5 mins for every 2 secs by Ca5 dye based FLIPR assay (reference value: 4.5 +/- 0.1%); type: functional
Procedure, shortened: (§1)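 HEK cells were pre-incubated 5 min with compound (10 μM) or vehicle (0.1% DMSO). Agonist was then added: OT for hOTR, AVP for hV1aR. Peak Ca5 fluorescence was taken as fold-change over baseline. A 4-parameter fit gave pEC50 and Max. Run in duplicate with 5-6 independent replicates, mean ± S.E.M.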

Vasopressin V1a receptor [14] = molecular target: T3, Vasopressin V1a receptor; experiment: Antagonist activity at human vasopressin 1a receptor expressed in HEK293 cell membranes assessed as inhibition of AVP-induced increase in Ca2+ flux by measuring intracellular calcium level at 10 uM preincubated for 5 mins followed by AVP addition measured after 5 mins for every 2 secs by Ca5 dye based FLIPR assay (reference value: 5.2 +/- 0.2%); type: functional; procedure, shortened: as §1
Target sequence in this assay (P37288 whole entry, looked up): as above

Oxytocin receptor [15] = molecular target: T2, Oxytocin receptor; experiment: Displacement of [3H]-oxytocin from human OTR expressed in HEK293 cell membranes after 90 mins by microbeta scintillation counting method
Vasopressin V1a receptor [16] = molecular target: T3, Vasopressin V1a receptor; experiment: Displacement of [3H]-vasopressin from human vasopressin 1a receptor expressed in HEK293 cell membranes after 90 mins by microbeta scintillation counting method
Target sequence in this assay (P37288 whole entry): as the sequence (P37288 whole entry, looked up) above

[17] = molecular target: T1, Oxytocin receptor (Homo sapiens); experiment: Agonist activity at human OTR expressed in HEK293 cell membranes induction of IP1 accumulation at 0.1 to 10 uM measured after 1 hr by fluorescence assay; type: functional, cell-based
Procedure, shortened: (§2)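 IP1 accumulation in HEK or stably transfected CHO cells expressing hOTR or hV1aR. Compounds tested alone at 100 nM and 10 μM against vehicle (basal). Reference agonist was OT 10 nM at hOTR or AVP 10 nM at hV1aR. Non-transfected HEK cells given OT served as a specificity check. Mean ± S.E.M.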

Vasopressin V1a receptor [18] = molecular target: T3, Vasopressin V1a receptor; experiment: Agonist activity at human vasopressin 1a receptor expressed in HEK293 cell membranes assessed as induction of IP1 accumulation at 0.1 to 10 uM measured after 1 hr by fluorescence assay; type: functional, cell-based; procedure, shortened: as §2
Target sequence in this assay (P37288 whole entry, looked up): as above

[19] = molecular target: T1, Oxytocin receptor (Homo sapiens); experiment: Positive allosteric modulation of human OTR expressed in HEK293 cell membranes assessed as increase in OT-induced IP1 accumulation at 10 uM measured after 1 hr by fluorescence assay; type: functional, cell-based
Procedure, shortened: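 hOTR-transfected HEK cells treated with ~EC10 OT (3 nM) plus compound (10 μM) or vehicle (0.1% DMSO). IP1 measured and compared with OT plus vehicle. Mean ± S.E.M.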

[20] = molecular target: T1, Oxytocin receptor (Homo sapiens); experiment: Agonist activity at human OTR expressed in HEK293 cell membranes assessed as increase in Ca2+ flux at 0.1 to 10 uM measured after 5 mins for every 2 secs by Ca5 dye based FLIPR assay; type: functional
Procedure, shortened: (§3)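 Intracellular Ca2+ read by FLIPR with Ca5 dye in HEK or stably transfected CHO cells expressing hOTR or hV1aR. Compounds added alone at 100 nM and 10 μM. Response taken as the change in fluorescence.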

Vasopressin V1a receptor [21] = molecular target: T3, Vasopressin V1a receptor; experiment: Agonist activity at human vasopressin 1a receptor expressed in HEK293 cell membranes assessed as increase in Ca2+ flux at 0.1 to 10 uM measured after 5 mins for every 2 secs by Ca5 dye based FLIPR assay; type: functional; procedure, shortened: as §3
[22] = molecular target: T1, Oxytocin receptor (Homo sapiens); experiment: Agonist activity at human OTR expressed in CHO cell membranes assessed as increase in Ca2+ flux at 0.1 to 10 uM measured after 5 mins for every 2 secs by Ca5 dye based FLIPR assay; type: functional; procedure, shortened: as §3
Vasopressin V1a receptor [23] = molecular target: T3, Vasopressin V1a receptor; experiment: Agonist activity at human vasopressin 1a receptor expressed in CHO cell membranes assessed as increase in Ca2+ flux at 0.1 to 10 uM measured after 5 mins for every 2 secs by Ca5 dye based FLIPR assay; type: functional; procedure, shortened: as §3
[24] = molecular target: T1, Oxytocin receptor (Homo sapiens); experiment: Agonist activity at human OTR expressed in CHO cell membranes assessed as induction of IP1 accumulation at 0.1 to 10 uM measured after 1 hr by fluorescence assay; type: functional, cell-based; procedure, shortened: as §2
Vasopressin V1a receptor [25] = molecular target: T3, Vasopressin V1a receptor; experiment: Agonist activity at human vasopressin 1a receptor expressed in CHO cell membranes assessed as induction of IP1 accumulation at 0.1 to 10 uM measured after 1 hr by fluorescence assay; type: functional, cell-based; procedure, shortened: as §2

Row | Compound | Activity [1] [%] | Activity [2] [%] | IC50 (Oxytocin receptor [3]) [µM] | Activity (Vasopressin V1a receptor [4]) [%] | Activity (Vasopressin V1a receptor [5]) [%] | pIC50 (Vasopressin V1a receptor [6]) | Activity [7] [%] | Activity [8] [%] | pIC50 (Oxytocin receptor [9]) | Activity (Vasopressin V1a receptor [10]) [%] | Activity (Vasopressin V1a receptor [11]) [%] | pIC50 (Vasopressin V1a receptor [12]) | %max [13] [%] | %max (Vasopressin V1a receptor [14]) [%] | pKi (Oxytocin receptor [15]) | pKi (Vasopressin V1a receptor [16]) | Activity (Vasopressin V1a receptor [18]) | Activity [19] | Activity [20] | Activity (Vasopressin V1a receptor [21]) | further results
1 | Cn1nccc1NS(=O)(=O)c1ccc(C(F)(F)F)cc1 | 98.3 | 90.4 | > 10 | 84.7 | 77.9 | < 5.00 | 85.5 | 79.5 | < 5.00 | 86.5 | 79.3 | < 5.00 | 4.4 | 5.1 | < 5.00 | < 5.00 | inactive | inactive | inactive | inactive | Activity [17]: inactive; Activity [22]: inactive; Activity (Vasopressin V1a receptor [23]): inactive; Activity [24]: inactive; Activity (Vasopressin V1a receptor [25]): inactive
2 | O=S(=O)(Nc1ccnn1-c1ccccn1)c1ccc(Cl)cc1 | 89.5 | 78.1 | > 10 | 85.9 | 80.2 | < 5.00 | 83.9 | 71.1 | < 5.00 | 103 | 116 | < 5.00 | 4.5 | 5.3 | < 5.00 | < 5.00 | inactive | inactive | inactive | inactive | Activity [22]: inactive; Activity (Vasopressin V1a receptor [23]): inactive; Activity [24]: inactive; Activity (Vasopressin V1a receptor [25]): inactive
